Experimental data from ChEMBL document CHEMBL1148701, “Design and synthesis of a new class of selective integrin alpha5beta1 antagonists” (J Med Chem, 2007).

target: Integrin alpha-IIb/beta-3 (Homo sapiens, UniProt P05106+P08514); experiment: Inhibition of integrin alpha-2b-beta-3 receptor by ELISA; type: protein-complex assay; conditions: not given
How it was run: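 Solid-phase ELISA. Wells coated with fibrinogen (10 µg/mL) and blocked with 3% BSA in PBS/0.1% Tween 20 for 1 h at RT. Soluble αIIbβ3 (5 µg/mL) was incubated with serially diluted inhibitor in Tris pH 7.6, 150 mM NaCl, 1 mM MnCl2/MgCl2/CaCl2, 1 mg/mL BSA for 1 h at RT. Detection used anti-CD41b then anti-mouse-HRP, TMB, A450. IC50 was taken as the curve turning point.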

Compound	IC50
Cc1cc(C)c(C(=O)N[C@@H](CNC(=O)CO[C@@H]2C[C@@H](CNc3ccccn3)N(C(=O)CC(C)(C)C)C2)C(=O)O)c(C)c1	> 50000 nM
Cc1cc(C)c(S(=O)(=O)N[C@@H](CNC(=O)CO[C@@H]2C[C@@H](CNc3ccccn3)N(C(=O)CC(C)(C)C)C2)C(=O)O)c(C)c1	8000 nM

target: not listed separately; experiment: Inhibition of integrin alpha-3b-beta-1 receptor by ELISA; design: species or system Homo sapiens; conditions: not given
How it was run: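 Solid-phase ELISA. Wells coated with laminin (5 µg/mL) and blocked with 3% BSA/PBS-Tween. Soluble α3β1 (2 µg/mL) was incubated with serially diluted inhibitor in Tris pH 7.6, NaCl, 1 mM MnCl2, BSA, 0.05% Tween 20 for 1 h at RT. Detection used polyclonal anti-α3β1 then anti-rabbit-HRP, TMB/H2SO4, absorbance 450 nm. IC50 was taken as the inflection point.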

Compound	IC50
Cc1cc(C)c(S(=O)(=O)N[C@@H](CNC(=O)CO[C@@H]2C[C@@H](CNc3ccccn3)N(C(=O)OCc3ccccc3)C2)C(=O)O)c(C)c1	> 200000 nM

target: Integrin alpha-V/beta-5 (Homo sapiens, UniProt P06756+P18084); experiment: Inhibition of integrin alpha-V-beta-5 receptor by ELISA; type: protein-complex assay; conditions: not given
Sequence (P06756 31-889 limits assumed): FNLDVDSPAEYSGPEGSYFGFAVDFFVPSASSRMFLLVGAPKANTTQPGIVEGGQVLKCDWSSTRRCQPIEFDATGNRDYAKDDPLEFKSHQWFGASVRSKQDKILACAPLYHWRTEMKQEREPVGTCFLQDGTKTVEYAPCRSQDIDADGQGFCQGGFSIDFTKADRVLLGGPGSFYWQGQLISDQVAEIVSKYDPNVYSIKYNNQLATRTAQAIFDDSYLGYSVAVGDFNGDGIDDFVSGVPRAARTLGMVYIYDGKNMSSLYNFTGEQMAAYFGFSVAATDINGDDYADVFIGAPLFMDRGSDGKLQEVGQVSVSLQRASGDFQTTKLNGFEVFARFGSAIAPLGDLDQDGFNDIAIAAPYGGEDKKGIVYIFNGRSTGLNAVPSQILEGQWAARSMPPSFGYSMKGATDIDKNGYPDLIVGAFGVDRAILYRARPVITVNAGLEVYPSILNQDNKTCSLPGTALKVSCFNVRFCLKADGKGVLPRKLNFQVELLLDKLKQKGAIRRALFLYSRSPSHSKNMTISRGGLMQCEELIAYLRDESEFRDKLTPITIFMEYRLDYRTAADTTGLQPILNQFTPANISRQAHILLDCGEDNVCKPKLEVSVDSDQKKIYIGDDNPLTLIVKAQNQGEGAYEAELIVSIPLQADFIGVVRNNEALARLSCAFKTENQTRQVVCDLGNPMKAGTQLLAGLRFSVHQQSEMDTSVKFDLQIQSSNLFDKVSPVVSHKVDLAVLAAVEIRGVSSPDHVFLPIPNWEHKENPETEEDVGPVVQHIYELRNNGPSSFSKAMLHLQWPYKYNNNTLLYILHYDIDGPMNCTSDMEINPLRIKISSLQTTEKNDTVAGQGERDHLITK
Sequence (P06756 891-1048 limits assumed): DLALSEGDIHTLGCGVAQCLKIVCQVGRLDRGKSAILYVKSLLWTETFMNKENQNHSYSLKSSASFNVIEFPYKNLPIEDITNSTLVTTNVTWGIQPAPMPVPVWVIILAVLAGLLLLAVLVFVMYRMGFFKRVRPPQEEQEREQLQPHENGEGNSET
Sequence (P18084 24-799 limits assumed): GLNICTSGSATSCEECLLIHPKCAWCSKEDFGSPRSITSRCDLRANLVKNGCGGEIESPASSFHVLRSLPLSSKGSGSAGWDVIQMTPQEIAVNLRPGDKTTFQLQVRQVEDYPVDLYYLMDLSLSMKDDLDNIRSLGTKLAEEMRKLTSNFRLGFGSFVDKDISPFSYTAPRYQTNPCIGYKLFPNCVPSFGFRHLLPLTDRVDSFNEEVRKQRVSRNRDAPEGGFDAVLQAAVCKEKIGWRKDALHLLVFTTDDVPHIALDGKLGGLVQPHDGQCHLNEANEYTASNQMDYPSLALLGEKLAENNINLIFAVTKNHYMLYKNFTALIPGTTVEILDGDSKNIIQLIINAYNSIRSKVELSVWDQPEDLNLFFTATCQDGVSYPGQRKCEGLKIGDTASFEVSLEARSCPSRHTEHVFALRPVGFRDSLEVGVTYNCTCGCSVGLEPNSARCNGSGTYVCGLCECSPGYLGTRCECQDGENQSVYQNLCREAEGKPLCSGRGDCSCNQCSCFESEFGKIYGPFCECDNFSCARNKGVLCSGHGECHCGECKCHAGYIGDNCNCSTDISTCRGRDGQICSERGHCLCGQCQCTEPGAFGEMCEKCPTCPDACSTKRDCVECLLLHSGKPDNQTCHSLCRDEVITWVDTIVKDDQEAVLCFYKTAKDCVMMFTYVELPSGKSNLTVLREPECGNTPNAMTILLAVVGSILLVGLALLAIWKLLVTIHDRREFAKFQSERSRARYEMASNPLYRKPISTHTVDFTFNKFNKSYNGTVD
How it was run: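 ELISA on vitronectin coating (5 µg/mL). Soluble αvβ5 (1.5 µg/mL) was incubated with serially diluted inhibitor for 1 h at RT in Tris pH 7.6, NaCl, 1 mM each MnCl2/MgCl2/CaCl2, BSA, 0.05% Tween 20. Detection used anti-αvβ5 and anti-mouse-HRP, TMB, A450. IC50 was the inflection point.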

Compound	IC50
Cc1cc(C)c(S(=O)(=O)N[C@@H](CNC(=O)CO[C@@H]2C[C@@H](CNc3ccccn3)N(C(=O)OCc3ccccc3)C2)C(=O)O)c(C)c1	330 nM
Cc1cc(C)c(C(=O)N[C@@H](CNC(=O)CO[C@@H]2C[C@@H](CNc3ccccn3)N(C(=O)CC(C)(C)C)C2)C(=O)O)c(C)c1	> 50000 nM
Cc1cc(C)c(S(=O)(=O)N[C@@H](CNC(=O)CO[C@@H]2C[C@@H](CNc3ccccn3)N(C(=O)CC(C)(C)C)C2)C(=O)O)c(C)c1	245 nM

system: not listed separately; experiment: Stability in human microsome at 1 uM after 1 hr; type: ADME; conditions: microsomes, read-out: Stability
How it was run: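 Compound at 1 µM was incubated with human microsomes for 1 h, and the percentage remaining was recorded.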

Compound	remaining at 1 h, 1 µM
Cc1cc(C)c(S(=O)(=O)N[C@@H](CNC(=O)CO[C@@H]2C[C@@H](CNc3ccccn3)N(C(=O)OCc3ccccc3)C2)C(=O)O)c(C)c1	43%
Cc1cc(C)c(S(=O)(=O)N[C@@H](CNC(=O)CO[C@@H]2C[C@@H](CNc3ccccn3)N(C(=O)CC(C)(C)C)C2)C(=O)O)c(C)c1	70%

target: Integrin alpha-V/beta-3 (Homo sapiens, UniProt P05106+P06756); experiment: Inhibition of integrin alpha-V-beta-3 receptor by ELISA; type: protein-complex assay; conditions: not given
Sequence (P05106 27-788 limits assumed): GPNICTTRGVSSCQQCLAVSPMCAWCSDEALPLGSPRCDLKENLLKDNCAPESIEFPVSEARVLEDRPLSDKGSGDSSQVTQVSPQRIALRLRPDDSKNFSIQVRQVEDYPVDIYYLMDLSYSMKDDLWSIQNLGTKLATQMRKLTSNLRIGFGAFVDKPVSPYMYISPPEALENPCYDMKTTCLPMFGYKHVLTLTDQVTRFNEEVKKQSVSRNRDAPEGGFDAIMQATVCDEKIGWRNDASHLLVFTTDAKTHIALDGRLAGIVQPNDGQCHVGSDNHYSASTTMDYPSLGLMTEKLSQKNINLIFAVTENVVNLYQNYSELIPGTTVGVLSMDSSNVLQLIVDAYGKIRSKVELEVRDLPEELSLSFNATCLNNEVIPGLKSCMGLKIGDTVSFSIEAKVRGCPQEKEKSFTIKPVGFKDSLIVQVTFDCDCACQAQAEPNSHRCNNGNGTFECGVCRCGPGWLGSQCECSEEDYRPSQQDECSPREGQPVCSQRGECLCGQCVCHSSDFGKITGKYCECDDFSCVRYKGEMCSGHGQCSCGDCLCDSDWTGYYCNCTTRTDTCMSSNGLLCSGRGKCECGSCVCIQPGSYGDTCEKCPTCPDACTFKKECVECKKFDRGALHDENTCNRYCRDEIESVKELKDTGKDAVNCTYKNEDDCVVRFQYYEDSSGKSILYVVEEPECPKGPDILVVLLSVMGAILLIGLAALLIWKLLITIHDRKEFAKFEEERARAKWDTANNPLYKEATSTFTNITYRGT
Sequence (P06756 31-889 limits assumed): as the sequence (P06756 31-889 limits assumed) above
Sequence (P06756 891-1048 limits assumed): as the sequence (P06756 891-1048 limits assumed) above
How it was run: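 Vitronectin-coated wells (1 µg/mL) were blocked with 3% BSA/PBS-Tween. Soluble αvβ3 (1 µg/mL) was incubated with serially diluted inhibitor for 1 h at RT in Tris/NaCl/MnCl2/BSA buffer. Binding was read with anti-αvβ3 plus anti-mouse-HRP, then TMB, absorbance 450 nm. IC50 was taken at the turning point of the inhibition curve.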

Compound	IC50
COC(=O)N1C[C@H](OCC(=O)NC[C@H](NS(=O)(=O)c2c(C)cc(C)cc2C)C(=O)O)C[C@H]1CNc1ccccn1	9 nM
Cc1cc(C)c(S(=O)(=O)N[C@@H](CNC(=O)CO[C@@H]2C[C@@H](CNc3cccc(C)n3)N(C(=O)OCc3ccccc3)C2)C(=O)O)c(C)c1	21 nM
O=C(CO[C@@H]1C[C@@H](CNc2ccccn2)N(C(=O)OCc2ccccc2)C1)NC[C@H](NC(=O)c1ccccc1)C(=O)O	140 nM
Cc1cc(C)c(S(=O)(=O)N[C@@H](CNC(=O)CO[C@@H]2C[C@@H](CNc3ccccn3)N(C(=O)OCc3ccccc3)C2)C(=O)O)c(C)c1	16 nM
Cc1cc(C)c(C(=O)N[C@@H](CNC(=O)CO[C@@H]2C[C@@H](CNc3ccccn3)N(C(=O)CC(C)(C)C)C2)C(=O)O)c(C)c1	16000 nM
Cc1cc(C)c(S(=O)(=O)N[C@@H](CNC(=O)CO[C@@H]2C[C@@H](CNc3ccccn3)N(C(=O)CCc3ccccc3)C2)C(=O)O)c(C)c1	38 nM
Cc1cc(C)c(S(=O)(=O)N[C@@H](CNC(=O)CO[C@@H]2C[C@@H](CNc3ccccn3)N(C(=O)CC(C)(C)C)C2)C(=O)O)c(C)c1	36 nM

target: Integrin alpha-5/beta-1 (Homo sapiens, UniProt P05556+P08648); experiment: Inhibition of integrin alpha-5-beta-1 receptor by ELISA; type: protein-complex assay; conditions: not given
Sequence (P05556 21-798 limits assumed): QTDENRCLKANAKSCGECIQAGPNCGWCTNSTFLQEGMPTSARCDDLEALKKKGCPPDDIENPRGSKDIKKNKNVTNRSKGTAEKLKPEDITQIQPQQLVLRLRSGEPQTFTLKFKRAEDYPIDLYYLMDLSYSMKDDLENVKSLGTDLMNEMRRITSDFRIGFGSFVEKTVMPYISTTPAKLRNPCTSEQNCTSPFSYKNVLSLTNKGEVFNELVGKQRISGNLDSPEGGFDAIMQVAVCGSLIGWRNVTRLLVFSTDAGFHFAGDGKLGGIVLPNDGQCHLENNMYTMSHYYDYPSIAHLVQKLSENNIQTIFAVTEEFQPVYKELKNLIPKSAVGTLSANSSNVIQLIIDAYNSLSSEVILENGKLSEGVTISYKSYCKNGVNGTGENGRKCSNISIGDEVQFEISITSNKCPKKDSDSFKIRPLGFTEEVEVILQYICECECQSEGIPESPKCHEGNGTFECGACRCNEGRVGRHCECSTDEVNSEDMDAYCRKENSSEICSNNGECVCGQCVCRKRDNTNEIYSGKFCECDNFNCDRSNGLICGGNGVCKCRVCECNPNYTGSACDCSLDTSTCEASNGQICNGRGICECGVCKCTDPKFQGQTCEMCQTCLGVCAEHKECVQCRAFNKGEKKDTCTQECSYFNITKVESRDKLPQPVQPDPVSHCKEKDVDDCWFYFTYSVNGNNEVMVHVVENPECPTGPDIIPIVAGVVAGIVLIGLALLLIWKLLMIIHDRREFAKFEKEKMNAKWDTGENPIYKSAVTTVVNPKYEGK
Sequence (P08648 42-894 limits assumed): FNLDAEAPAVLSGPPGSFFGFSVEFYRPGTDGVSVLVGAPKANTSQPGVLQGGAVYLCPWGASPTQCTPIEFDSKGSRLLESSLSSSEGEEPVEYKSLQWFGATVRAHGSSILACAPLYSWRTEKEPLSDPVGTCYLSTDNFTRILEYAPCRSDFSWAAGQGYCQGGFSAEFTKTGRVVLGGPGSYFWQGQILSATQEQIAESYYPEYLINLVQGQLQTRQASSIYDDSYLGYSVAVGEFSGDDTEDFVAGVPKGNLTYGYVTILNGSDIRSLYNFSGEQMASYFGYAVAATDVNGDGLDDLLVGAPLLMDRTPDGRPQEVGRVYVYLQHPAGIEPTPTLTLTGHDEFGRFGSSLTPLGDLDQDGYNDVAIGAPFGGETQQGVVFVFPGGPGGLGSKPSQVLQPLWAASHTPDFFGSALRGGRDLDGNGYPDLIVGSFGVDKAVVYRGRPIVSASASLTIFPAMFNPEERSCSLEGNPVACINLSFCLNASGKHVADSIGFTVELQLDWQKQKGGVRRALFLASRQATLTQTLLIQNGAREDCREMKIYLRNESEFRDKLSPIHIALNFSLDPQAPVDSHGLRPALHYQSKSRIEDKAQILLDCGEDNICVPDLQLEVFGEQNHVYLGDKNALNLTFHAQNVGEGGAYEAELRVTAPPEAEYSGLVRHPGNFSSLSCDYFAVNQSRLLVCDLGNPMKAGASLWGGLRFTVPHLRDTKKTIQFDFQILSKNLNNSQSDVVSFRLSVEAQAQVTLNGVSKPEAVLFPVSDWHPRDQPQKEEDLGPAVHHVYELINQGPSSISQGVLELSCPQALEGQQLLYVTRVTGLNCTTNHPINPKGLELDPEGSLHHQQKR
Sequence (P08648 895-1049 limits assumed): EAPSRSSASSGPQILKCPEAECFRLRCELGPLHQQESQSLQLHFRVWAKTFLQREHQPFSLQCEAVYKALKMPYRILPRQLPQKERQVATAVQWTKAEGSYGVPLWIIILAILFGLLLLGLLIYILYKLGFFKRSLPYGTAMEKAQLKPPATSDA
How it was run: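 Wells coated overnight at 4°C with fibronectin (0.25 µg/mL) at pH 9.6, then blocked with 3% BSA. Bound integrin was detected with anti-human-Fc-HRP, TMB, A450. IC50 was taken from the curve turning point.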

Compound	IC50
Cc1cc(C)c(S(=O)(=O)N[C@@H](CNC(=O)CO[C@H]2CN[C@H](CNc3ccccn3)C2)C(=O)O)c(C)c1	286 nM
COC(=O)N1C[C@H](OCC(=O)NC[C@H](NS(=O)(=O)c2c(C)cc(C)cc2C)C(=O)O)C[C@H]1CNc1ccccn1	15 nM
Cc1cc(C)c(S(=O)(=O)N[C@@H](CNC(=O)CO[C@@H]2C[C@@H](CNc3cccc(C)n3)N(C(=O)OCc3ccccc3)C2)C(=O)O)c(C)c1	231 nM
Cc1cc(C)c(S(=O)(=O)N[C@@H](CNC(=O)CO[C@@H]2C[C@@H](CNc3cc(Cl)ccn3)N(C(=O)OCc3ccccc3)C2)C(=O)O)c(C)c1	445 nM
O=C(CO[C@@H]1C[C@@H](CNc2ccccn2)N(C(=O)OCc2ccccc2)C1)NC[C@H](NC(=O)c1ccccc1)C(=O)O	155 nM
Cc1cc(C)c(S(=O)(=O)N[C@@H](CNC(=O)CO[C@@H]2C[C@@H](CNc3ccccn3)N(CCCc3ccccc3)C2)C(=O)O)c(C)c1	670 nM
Cc1cc(C)c(C(=O)N[C@@H](CNC(=O)CO[C@@H]2C[C@@H](CNc3ccccn3)N(C(=O)CC(C)(C)C)C2)C(=O)O)c(C)c1	1.6 nM
Cc1cc(C)c(S(=O)(=O)N[C@@H](CNC(=O)CO[C@@H]2C[C@@H](CNc3ccccn3)N(C(=O)CCc3ccccc3)C2)C(=O)O)c(C)c1	25 nM
Cc1cc(C)c(S(=O)(=O)N[C@@H](CNC(=O)CO[C@@H]2C[C@@H](CNc3ccccn3)N(C(=O)CC(C)(C)C)C2)C(=O)O)c(C)c1	6 nM
